From ChEMBL document CHEMBL1143122, “Novel analogs of D-e-MAPP and B13. Part 1: synthesis and evaluation as potential anticancer agents” (Bioorg Med Chem, 2008)

Tests used:
TK-10 = experiment: Antiproliferative activity against human TK10 cells after 48 hrs; type: functional; settings: TK-10, 48 h
In short: (§1)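 NCI 60-cell-line screen. Lines grown in RPMI 1640 with 5% fetal bovine serum and 2 mM L-glutamine, plated at 5,000–40,000 cells/well according to doubling time, left 24 h at 37 °C in 5% CO2. Drug stocks in DMSO at 400-fold the top final concentration. Five 10-fold dilutions, 10−4 to 10−8 M, incubated 48 h. Growth read spectrophotometrically as net protein; GI50 taken as 50% reduction.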

CAKI-1 = experiment: Antiproliferative activity against human CAKI1 cells after 48 hrs; type: functional; settings: CAKI-1, 48 h
In short: (§2)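 NCI 60-cell screen. Cells were grown in RPMI 1640 with 5% FBS and 2 mM L-glutamine, then plated at 5,000–40,000 cells/well according to doubling time and preincubated for 24 h at 37 °C in 5% CO2. Compounds were dissolved in DMSO at 400× the top final concentration and tested at five 10-fold dilutions from 10−4 to 10−8 M for 48 h. Growth was read spectrophotometrically; GI50 is 50% net protein reduction.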

UACC-62 = experiment: Antiproliferative activity against human UACC62 cells after 48 hrs; type: functional; settings: UACC-62, 48 h; in short: as §1
UO-31 = experiment: Antiproliferative activity against human UO31 cells after 48 hrs; type: functional; settings: UO-31, 48 h; in short: as §1
SN12C = experiment: Antiproliferative activity against human SN12C cells after 48 hrs; type: functional; in short: as §2
SNB-19 = experiment: Antiproliferative activity against human SNB19 cells after 48 hrs; type: functional; settings: SNB-19, 48 h; in short: as §2
MDA-MB-231 = experiment: Antiproliferative activity against human MDA-MB-231 cells after 48 hrs; type: functional; settings: MDA-MB-231, 48 h; in short: as §2
MOLT-4 = experiment: Antiproliferative activity against human MOLT4 cells after 48 hrs; type: functional; settings: MOLT-4, 48 h; in short: as §2
HCT-15 = experiment: Antiproliferative activity against human HCT15 cells after 48 hrs; type: functional; settings: Homo sapiens, HCT-15, 48 h; in short: as §2
KM12 = experiment: Antiproliferative activity against human KM12 cells after 48 hrs; type: functional; settings: Homo sapiens, KM12, 48 h; in short: as §2
NCI-H460 = experiment: Antiproliferative activity against human NCI-H460 cells after 48 hrs; type: functional; settings: NCI-H460, 48 h; in short: as §2
[1] = Antiproliferative activity against human NCI-ADR-RES cells after 48 hrs; type: functional; in short: as §2
SK-MEL-2 = experiment: Antiproliferative activity against human SKMEL2 cells after 48 hrs; type: functional; settings: SK-MEL-2, 48 h; in short: as §2
IGROV-1 = experiment: Antiproliferative activity against human IGROV1 cells after 48 hrs; type: functional; settings: IGROV-1, 48 h; in short: as §2
HOP-62 = experiment: Antiproliferative activity against human HOP62 cells after 48 hrs; type: functional; settings: HOP-62, 48 h; in short: as §2
[2] = Antiproliferative activity against human HL60(TB) cells after 48 hrs; type: functional, HL-60(TB); settings: HL-60, 48 h
In short: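 NCI 60-line panel screen: cells grown in RPMI 1640 with 5% fetal bovine serum and 2 mM L-glutamine, plated at 5,000–40,000 cells/well by doubling time, and preincubated 24 h at 37 °C in 5% CO2. Drugs were solubilised in DMSO at 400-fold the final maximum and tested at five 10-fold dilutions from 10−4 to 10−8 M for 48 h. Net protein was read spectrophotometrically, and the concentration giving 50% reduction was reported as log10 GI50.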

LOX IMVI = experiment: Antiproliferative activity against human LOXIMVI cells after 48 hrs; type: functional; in short: as §2
A498 = experiment: Antiproliferative activity against human A498 cells after 48 hrs; type: functional; settings: A498, 48 h; in short: as §2
T47D = experiment: Antiproliferative activity against human T47D cells after 48 hrs; type: functional; in short: as §1
SK-OV-3 = experiment: Antiproliferative activity against human SKOV3 cells after 48 hrs; type: functional; settings: SK-OV-3, 48 h; in short: as §2
SK-MEL-28 = experiment: Antiproliferative activity against human SKMEL28 cells after 48 hrs; type: functional; settings: SK-MEL-28, 48 h; in short: as §2
DU-145 = experiment: Antiproliferative activity against human DU145 cells after 48 hrs; type: functional; settings: DU-145, 48 h; in short: as §2
UACC-257 = experiment: Antiproliferative activity against human UACC257 cells after 48 hrs; type: functional; settings: UACC-257, 48 h; in short: as §1
SF-295 = experiment: Antiproliferative activity against human SF295 cells after 48 hrs; type: functional; settings: SF-295, 48 h; in short: as §2
HT-29 = experiment: Antiproliferative activity against human HT29 cells after 48 hrs; type: functional; settings: HT-29, 48 h; in short: as §2
M14 = experiment: Antiproliferative activity against human M14 cells after 48 hrs; type: functional; settings: M14, 48 h; in short: as §2
786-0 = experiment: Antiproliferative activity against human 786-0 cells after 48 hrs; type: functional; settings: 786-0, 48 h; in short: as §2
NCI-H322M = experiment: Antiproliferative activity against human NCI-H322M cells after 48 hrs; type: functional; in short: as §2
[3] = read-out: Log LC50 (the source's name) (converted)

Which GI50 (TK-10) does the source give for C[C@H](NC(=O)CCCCCCCCCCCCCCC[n+]1ccccc1)[C@H](O)c1ccccc1.[Br-] here?
Its GI50 is 14.5 µM.

What about the CC50 (TK-10; [3]) of the same molecule?
Its CC50 is 56.2 µM.

And the TGI (TK-10; read-out: Log TGI (converted))?
Its TGI is 28.2 µM.

And the GI50 (CAKI-1)?
The GI50 was 14.1 µM.

And the CC50 (CAKI-1; [3])?
The CC50 was 53.7 µM.

What about the TGI (CAKI-1; read-out: Log TGI (converted)) of the same molecule?
Its TGI is 27.5 µM.

What about the GI50 (UACC-62) of the same molecule?
The GI50 was 1.86 µM.

And the LC50 (UACC-62)?
The LC50 was 25.1 µM.

What about the TGI (UACC-62; read-out: Log TGI (converted)) of the same molecule?
The TGI was 5.75 µM.

What about the GI50 (UO-31) of the same molecule?
The GI50 was 28.8 µM.

And the LC50 (UO-31)?
Its LC50 is greater than 100 µM.

And the TGI (UO-31; read-out: Log TGI (converted))?
Its TGI is 95.5 µM.

What about the GI50 (SN12C) of the same molecule?
The GI50 was 3.47 µM.

And the LC50 (50% net cell kill) (SN12C)?
The LC50 (50% net cell kill) was 47.9 µM.

And the TGI (SN12C; read-out: Log TGI (converted))?
The TGI was 14.8 µM.

And the GI50 (SNB-19)?
Its GI50 is 3.09 µM.

And the CC50 (SNB-19; [3])?
Its CC50 is 38 µM.

And the TGI (SNB-19; read-out: Log TGI (converted))?
The TGI was 13.2 µM.

And the GI50 (MDA-MB-231)?
Its GI50 is 3.24 µM.

What about the LC50 (50% lethal concentration) (MDA-MB-231) of the same molecule?
Its LC50 (50% lethal concentration) is 42.7 µM.

What about the TGI (MDA-MB-231; read-out: Log TGI (converted)) of the same molecule?
The TGI was 33.1 µM.

What about the GI50 (MOLT-4) of the same molecule?
The GI50 was 4.9 µM.

What about the LC50 (MOLT-4) of the same molecule?
The LC50 was 63.1 µM.

What about the TGI (MOLT-4; read-out: Log TGI (converted)) of the same molecule?
Its TGI is 18.6 µM.

What about the GI50 (HCT-15) of the same molecule?
Its GI50 is 57.5 µM.

And the LC50 (HCT-15)?
Its LC50 is greater than 100 µM.

And the TGI (HCT-15; read-out: Log TGI (converted))?
Its TGI is greater than 100 µM.

And the GI50 (KM12)?
Its GI50 is 2.75 µM.

And the CC50 (KM12; [3])?
The CC50 was 36.3 µM.

What about the TGI (KM12; read-out: Log TGI (converted)) of the same molecule?
The TGI was 11.5 µM.

What about the GI50 (NCI-H460) of the same molecule?
The GI50 was 2.82 µM.

What about the CC50 (NCI-H460; [3]) of the same molecule?
Its CC50 is 41.7 µM.

What about the TGI (NCI-H460; read-out: Log TGI (converted)) of the same molecule?
The TGI was 13.2 µM.

And the GI50 [1]?
Its GI50 is greater than 100 µM.

And the LC50 [1]?
Its LC50 is greater than 100 µM.

And the TGI ([1]; read-out: Log TGI (converted))?
The TGI was greater than 100 µM.

What about the GI50 (SK-MEL-2) of the same molecule?
The GI50 was 2.88 µM.

What about the LC50 (SK-MEL-2) of the same molecule?
The LC50 was 60.3 µM.

And the TGI (SK-MEL-2; read-out: Log TGI (converted))?
The TGI was 7.41 µM.

And the GI50 (IGROV-1)?
The GI50 was 3.16 µM.

And the LC50 (IGROV-1)?
The LC50 was 57.5 µM.

And the TGI (IGROV-1; read-out: Log TGI (converted))?
Its TGI is 15.8 µM.

And the GI50 (HOP-62)?
Its GI50 is 7.08 µM.

What about the CC50 (HOP-62; [3]) of the same molecule?
Its CC50 is 44.7 µM.

What about the TGI (HOP-62; read-out: Log TGI (converted)) of the same molecule?
The TGI was 20.4 µM.

What about the GI50 [2] of the same molecule?
Its GI50 is 1.48 µM.

And the LC50 [2]?
The LC50 was 31.6 µM.

What about the TGI ([2]; read-out: Log TGI (converted)) of the same molecule?
The TGI was 4.37 µM.

And the GI50 (LOX IMVI)?
The GI50 was 4.07 µM.

And the LC50 (LOX IMVI)?
The LC50 was 44.7 µM.

And the TGI (LOX IMVI; read-out: Log TGI (converted))?
The TGI was 14.8 µM.

What about the GI50 (A498) of the same molecule?
Its GI50 is 17.8 µM.

What about the CC50 (A498; [3]) of the same molecule?
The CC50 was 57.5 µM.

What about the TGI (A498; read-out: Log TGI (converted)) of the same molecule?
The TGI was 32.4 µM.

And the GI50 (T47D)?
Its GI50 is 0.933 µM.

What about the CC50 (T47D; [3]) of the same molecule?
Its CC50 is 58.9 µM.

What about the TGI (T47D; read-out: Log TGI (converted)) of the same molecule?
The TGI was 10.7 µM.

What about the GI50 (SK-OV-3) of the same molecule?
The GI50 was 3.31 µM.

And the CC50 (SK-OV-3; [3])?
Its CC50 is 35.5 µM.

What about the TGI (SK-OV-3; read-out: Log TGI (converted)) of the same molecule?
Its TGI is 12 µM.

What about the GI50 (SK-MEL-28) of the same molecule?
Its GI50 is 2.34 µM.

And the LC50 (SK-MEL-28)?
The LC50 was 20.4 µM.

And the TGI (SK-MEL-28; read-out: Log TGI (converted))?
Its TGI is 6.03 µM.

And the GI50 (DU-145)?
The GI50 was 12.6 µM.

And the CC50 (DU-145; [3])?
Its CC50 is 50.1 µM.

What about the TGI (DU-145; read-out: Log TGI (converted)) of the same molecule?
Its TGI is 25.1 µM.

And the GI50 (UACC-257)?
Its GI50 is 2.24 µM.

And the CC50 (UACC-257; [3])?
Its CC50 is 38.9 µM.

And the TGI (UACC-257; read-out: Log TGI (converted))?
Its TGI is 8.32 µM.

And the GI50 (SF-295)?
Its GI50 is 14.5 µM.

And the LC50 (SF-295)?
The LC50 was 53.7 µM.

And the TGI (SF-295; read-out: Log TGI (converted))?
The TGI was 27.5 µM.

And the GI50 (HT-29)?
The GI50 was 1.32 µM.

And the LC50 (HT-29)?
Its LC50 is 34.7 µM.

And the TGI (HT-29; read-out: Log TGI (converted))?
Its TGI is 11.7 µM.

And the GI50 (M14)?
Its GI50 is 6.31 µM.

What about the LC50 (M14) of the same molecule?
The LC50 was 46.8 µM.

What about the TGI (M14; read-out: Log TGI (converted)) of the same molecule?
Its TGI is 19.5 µM.

What about the GI50 (786-0) of the same molecule?
The GI50 was 10.2 µM.

What about the CC50 (786-0; [3]) of the same molecule?
The CC50 was 49 µM.

What about the TGI (786-0; read-out: Log TGI (converted)) of the same molecule?
The TGI was 22.4 µM.

What about the GI50 (NCI-H322M) of the same molecule?
Its GI50 is 14.5 µM.

What about the CC50 (NCI-H322M; [3]) of the same molecule?
The CC50 was 52.5 µM.

And the TGI (NCI-H322M; read-out: Log TGI (converted))?
The TGI was 31.6 µM.
